{"source": "paper PMC3159890", "about": "(Frontiers in Pharmacology, 2011)", "type_in_all_cases": "cell-based", "key": {"wt-CFTR [1]": {"biological_target": "T1, wt-CFTR (Homo sapiens, UniProt P13569)", "assay": "whole-cell patch-clamp on wt-CFTR-CHO cells", "procedure,_shortened": "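CHO cells stably expressing wt-CFTR, kept in α-MEM-GlutaMAX with 7% FBS and 100 μM methotrexate, were plated in 35-mm dishes. Whole-cell currents sampled at 3 kHz. Holding potential −40 mV, with pulses −100 to +100 mV in 20 mV steps. Capacitance obtained from a 10 mV hyperpolarization; currents normalized per pF. Stimulation with forskolin 1 μM plus test compound 10 μM. Time course: amplitude at +40 mV plotted every 10 s.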"}, "wild-type CFTR": {"biological_target": "wild-type CFTR (Homo sapiens, UniProt P13569)", "assay": "iodide efflux in NuLi-1 cells", "procedure,_shortened": "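NuLi-1 cells (non-CF human bronchial epithelium, wild-type CFTR) cultured on collagen type VI-coated flasks in BEGM at 37°C, 5% CO2, media changed every 2 days, and seeded in 24-well plates. Iodide efflux stimulated by forskolin 10 μM plus test compound 100 μM. CFTR-inh172 10 μM was present in loading solution and efflux buffer.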"}, "F508del-CFTR": {"biological_target": "F508del-CFTR (Homo sapiens, UniProt P13569, DEL508-508)", "assay": "iodide efflux in CuFi-1 cells", "procedure,_shortened": "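CuFi-1 cells (F508del/F508del, CF bronchial epithelium) grown on collagen type VI-coated flasks in BEGM at 37°C, 5% CO2, media renewed every 2 days, then seeded in 24-well plates. F508del-CFTR rescued by 24 h at 27°C or 24 h at 37°C with miglustat. Iodide efflux stimulated by forskolin 10 μM plus test compound 100 μM. Chloride transport inhibitors, when used, were present in loading solution and efflux buffer.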"}, "wt-CFTR-CHO cells": {"test_system": "wt-CFTR-CHO cells", "assay": "MTT cytotoxicity assay", "details": "100 μM, 24 h", "procedure,_shortened": "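wt-CFTR-CHO cells in α-MEM-GlutaMAX with 7% FBS and 100 μM methotrexate, exposed 24 h at 37°C to 100 μM test compound; MTT done the next day. PBS wash, then MTT (0.5 mg/ml in PBS) for 4 h at 37°C. Formazan dissolved in DMSO; OD read at 570 nm against 630 nm reference. Mean of three replicates, as percentage of control.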"}, "wt-CFTR [2]": {"biological_target": "T1, wt-CFTR", "assay": "iodide efflux in wt-CFTR-CHO cells", "procedure,_shortened": "(§1)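 Stably transfected CHO cells (wt-CFTR or G551D-CFTR, methotrexate-selected) seeded in 24-well plates and loaded with 125I; efflux sampled robotically. Rate k = ln(125It1/125It2)/(t1–t2); response = kpeak − kbasal (min−1). Concentration-response curves expressed as percentage of maximal activation. Chloride transport inhibitors, when used, were present in both loading and efflux buffers.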"}, "[3]": {"test_system": "cAMP levels in wt-CFTR-CHO cells", "assay": "cAMP-Screen ELISA determination of cAMP", "details": "RP193 100 μM alone or with forskolin 1 μM, 10 min", "procedure,_shortened": "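wt-CFTR-CHO cells incubated with agents for 10 min at 37°C. Reactions then stopped and intracellular cAMP quantified by cAMP-Screen ELISA, following the kit instructions.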"}, "CHO-K1": {"test_system": "CHO-K1", "assay": "whole-cell patch-clamp on CHO-K1 cells", "details": "forskolin 1 μM; RP193 10 μM", "procedure,_shortened": "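Whole-cell clamp, seals 5–10 GΩ. Pipette (mM): Cs-aspartate/CsCl, 1 EGTA, 10 TES, 3 MgATP, pH 7.2. Bath (mM): 145 NaCl, 4 CsCl, 1 CaCl2, 1 MgCl2, 10 glucose, 10 TES, pH 7.4. Held at −40 mV, stepped −100 to +100 mV in 20 mV increments; sampled at 3 kHz. Currents normalised to capacitance (pA/pF); time course read at +40 mV every 10 s.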"}, "wt-CFTR [4]": {"biological_target": "T1, wt-CFTR", "assay": "single-channel cell-attached patch-clamp on wt-CFTR-CHO cells", "procedure,_shortened": "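Cell-attached single-channel recordings on wt-CFTR-CHO cells at room temperature, seals 10–20 GΩ. Bath received forskolin 1 μM, then test compound 10 μM. Pipette (mM): 150 NaCl, 2 MgCl2, 10 TES, pH 7.4. Bath (mM): 145 NaCl, 4 KCl, 2 MgCl2, 10 TES, pH 7.4. Sampled at 3 kHz, filtered at 100 Hz (eight-pole Bessel). Potential = bath minus pipette.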"}, "G551D-CFTR": {"biological_target": "G551D-CFTR (Homo sapiens, UniProt P13569, G551D)", "assay": "iodide efflux in G551D-CFTR-CHO cells", "procedure,_shortened": "as §1"}, "[5]": {"test_system": "primary cultures of human bronchial epithelial cells (HBEC)", "assay": "Ussing chamber short-circuit current in primary HBEC cultures", "details": "amiloride 10 μM, luminal bath", "procedure,_shortened": "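Primary non-CF bronchial epithelial cells (three lung-resection donors), enzymatically isolated, grown to confluence on permeable collagen supports. Mounted in Ussing chambers in KBR at 37°C, gassed 95% O2-5% CO2. After 20–30 min equilibration and 10 min basal: amiloride 10 μM apical, forskolin 1 μM both sides, test compound basolateral, with 10–15 min stabilisation between additions. ΔIsc = plateau minus pre-addition value; Rt from +2 mV pulses every 90 s.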"}}}
{"smiles": "O=C(O)c1ccc(/C=C2\\SC(=S)N(c3cccc(C(F)(F)F)c3)C2=O)cc1", "note": "[CFTR-inh172, reference compound]", "values": [{"measurement": "whole-cell current amplitude at +40 mV after inhibitor", "setting": "wt-CFTR [1]; CFTR-inh172 10 μM added after fsk 1 μM + RP193 10 μM", "value": "8.2 ± 5.2", "unit": "pA/pF"}, {"measurement": "inhibition of RP193-stimulated iodide efflux in NuLi-1 cells", "setting": "wild-type CFTR; CFTR-inh172 10 μM", "value": "abolished"}, {"measurement": "inhibition of RP193-induced iodide efflux in CuFi-1 cells", "setting": "F508del-CFTR; miglustat-treated cells, CFTRinh-172 10 μM, data not shown", "value": "fully inhibited"}]}
{"smiles": "CCCCc1c(-c2ccc(O)cc2)[nH]c2nccnc12", "note": "[RP107, 7-n-butyl-6-(4-hydroxyphenyl)[5H]-pyrrolo[2,3-b]pyrazine]", "values": [{"measurement": "cytotoxicity (cell viability, MTT)", "setting": "wt-CFTR-CHO cells", "value": "significantly higher cytotoxicity compared to the control conditions"}]}
{"smiles": "Br.CCCCc1c(-c2cccc(O)c2)[nH]c2nccnc12", "note": "[RP146, 7-n-Butyl-6-(3-hydroxyphenyl)-5H-pyrrolo[2,3-b]pyrazine hydrobromide]", "values": [{"measurement": "EC50", "setting": "wt-CFTR [2]", "value": 97, "unit": "µM"}, {"measurement": "cytotoxicity (cell viability, MTT)", "setting": "wt-CFTR-CHO cells", "value": "significantly higher cytotoxicity compared to the control conditions"}]}
{"smiles": "Br.CCCCc1c(-c2ccccc2O)[nH]c2nccnc12", "note": "[RP173, 7-n-Butyl-6-(2-hydroxyphenyl)-5H-pyrrolo[2,3-b]pyrazine hydrobromide]", "values": [{"measurement": "cytotoxicity (cell viability, MTT)", "setting": "wt-CFTR-CHO cells", "value": "significantly higher cytotoxicity compared to the control conditions"}]}
{"smiles": "CCCCc1c(-c2ccc(F)cc2)[nH]c2nccnc12", "note": "[RP185, 7-n-butyl-6-(4-fluorophenyl)-5H-pyrrolo[2,3-b]pyrazine]", "values": [{"measurement": "EC50", "setting": "wt-CFTR [2]", "value": 78, "unit": "µM"}, {"measurement": "cytotoxicity (cell viability, MTT)", "setting": "wt-CFTR-CHO cells", "value": "not cytotoxic"}]}
{"smiles": "CCCCc1c(-c2ccccc2F)[nH]c2nccnc12", "note": "[RP193, 7-n-butyl-6-(2-fluorophenyl)-5H-pyrrolo[2,3-b]pyrazine]", "values": [{"measurement": "stimulation of CFTR-dependent iodide efflux", "setting": "wt-CFTR [2]; RP193 100 μM without forskolin, wt-CFTR-CHO cells", "value": "no stimulation of CFTR activity"}, {"measurement": "cytotoxicity (cell viability, MTT)", "setting": "wt-CFTR-CHO cells", "value": "not cytotoxic"}, {"measurement": "dependence of CFTR potentiation on intracellular cAMP levels", "setting": "[3]", "value": "independent of intracellular cAMP levels"}, {"measurement": "time to significant increase of the whole-cell current", "setting": "wt-CFTR [1]; RP193 10 μM in presence of forskolin 1 μM", "value": "5 to 7", "unit": "min"}, {"measurement": "whole-cell current amplitude at +40 mV", "setting": "wt-CFTR [1]; RP193 10 μM in the presence of 1 μM fsk", "value": "113.8 ± 15.1", "unit": "pA/pF"}, {"measurement": "effect on whole-cell current in CHO-K1", "setting": "CHO-K1", "value": "no effect"}, {"measurement": "single-channel CFTR activity, cell-attached", "setting": "wt-CFTR [4]; RP193 10 μM in bath, in presence of forskolin 1 μM", "value": "progressive and sustained CFTR activity was recorded"}, {"measurement": "average unitary conductance", "setting": "wt-CFTR [4]; forskolin 1 μM + RP193 10 μM, n = 4", "value": "8.1 ± 0.0", "unit": "pS"}, {"measurement": "stimulation of iodide efflux in NuLi-1 cells", "setting": "wild-type CFTR; RP193 100 μM in presence of forskolin 10 μM", "value": "stimulated CFTR in NuLi-1 cells"}, {"measurement": "stimulation of iodide efflux in CuFi-1 cells", "setting": "F508del-CFTR; cells 24 h at 27°C, RP193 100 μM in presence of forskolin 10 μM", "value": "iodide efflux significantly higher than with forskolin alone"}, {"measurement": "stimulation of iodide efflux in CuFi-1 cells", "setting": "F508del-CFTR; cells cultivated at 37°C, RP193 100 μM + forskolin 10 μM", "value": "did not stimulate iodide efflux"}, {"measurement": "stimulation of iodide efflux in CuFi-1 cells", "setting": "F508del-CFTR; cells non-treated with miglustat", "value": "no effect"}, {"measurement": "stimulation of iodide efflux in G551D-CFTR-CHO cells", "setting": "G551D-CFTR; RP193 10 μM in presence of forskolin 10 μM, n = 4", "value": "stimulated an efflux"}, {"measurement": "stimulation of iodide efflux in G551D-CFTR-CHO cells", "setting": "G551D-CFTR; RP193 alone, not shown", "value": "did not have any effect"}]}
{"smiles": "N=C(N)NC(=O)c1nc(Cl)c(N)nc1N", "note": "[amiloride]", "values": [{"measurement": "change in Isc", "setting": "[5]", "value": "−29.5 ± 4.5", "unit": "μA/cm^2"}]}
{"smiles": "C=C[C@@]1(C)CC(=O)[C@]2(O)[C@@]3(C)[C@@H](O)CCC(C)(C)[C@@H]3[C@H](O)[C@H](OC(C)=O)[C@@]2(C)O1", "note": "[forskolin, reference compound]", "values": [{"measurement": "whole-cell current amplitude at +40 mV", "setting": "wt-CFTR [1]; forskolin 1 μM alone", "value": "18.4 ± 6.2", "unit": "pA/pF"}, {"measurement": "effect on whole-cell current in CHO-K1", "setting": "CHO-K1", "value": "no effect"}, {"measurement": "stimulation of iodide efflux in G551D-CFTR-CHO cells", "setting": "G551D-CFTR; forskolin 10 μM alone, compared to basal state", "value": "No significant stimulation"}]}
